Compound activity: PubChem, The Scripps Research Institute Molecular Screening Center
Rows were chosen to be rich in hits. Some 2.3% of all compounds tested hit in one or more screens of this group.
pPAFAH inh: inhibitors of human plasma PAF acetylhydrolase (pPAFAH); recombinant pPAFAH, FP-rhodamine probe fluorescence polarization; inhibition, % at 3.39 µM; Q13093; 1.5% of 330,000 active;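 active = inhibition above the mean inhibition across the screen plus 3 SD, cut at about 25% in these data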;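 note: inhibitors block binding of the rhodamine activity-based probe so polarization drops; 0% = enzyme with DMSO and 100% = wells lacking pPAFAH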
SIAE inh: blocks human sialic acid acetylesterase. AID 1053197. SIAE FP-Rh probe binding, fluorescence polarization. inhibition, % at 9.66 µM. 0.69% of 370,000 active;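 active = inhibition above a cutoff: mean of compounds within the control limits plus 3 SD of those, cut at about 17% in these data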;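 note: 0% = plate median of compound wells and 100% = probe without SIAE protein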
HTRA1 inh: HTRA1 (human) protease inhibition; Q92743; recombinant HTRA1, FP-rhodamine activity-based probe, fluorescence polarization; inhibition, % at 5.96 µM; 0.5% of 340,000 active; AID 504803; in the data active = inhibition above about 36%;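 note: 0% = enzyme with DMSO and 100% = wells lacking enzyme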
ABHD4 inh: inhibitors of mouse ABHD4. Q8VD66. purified mABHD4, FP-Rh probe fluorescence polarization. inhibition, % at 8.92 µM. 0.54% of 370,000 active. AID 720543;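 active = inhibition exceeding the mean over every tested compound plus 3 SD, cut at about 30% in these data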;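 note: 0% = plate median of compound wells and 100% = S159A mutant with DMSO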
Target sequence (Q8VD66 whole entry, looked up): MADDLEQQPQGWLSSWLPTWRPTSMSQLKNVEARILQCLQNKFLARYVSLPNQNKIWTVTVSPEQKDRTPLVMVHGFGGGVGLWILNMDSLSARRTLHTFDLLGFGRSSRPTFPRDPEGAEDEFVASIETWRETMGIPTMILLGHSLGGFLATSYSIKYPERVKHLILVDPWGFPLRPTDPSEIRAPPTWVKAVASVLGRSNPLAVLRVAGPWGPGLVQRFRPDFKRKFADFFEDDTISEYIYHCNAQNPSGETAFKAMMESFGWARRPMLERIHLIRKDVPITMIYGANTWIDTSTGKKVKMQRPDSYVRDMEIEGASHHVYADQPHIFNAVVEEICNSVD
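Assay system: mABHD4 protein; medium: HEPES pH 7.0, NaCl, Pluronic buffer; dosing: 8.92 µM, single dose; schedule: 45 min + 60 min at 25 °C; signal: FP readout, ex 525 nm / em 598 nm; read-out: normalized percent inhibition of probe labeling; repeats: single replicate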
TCR CD3 inh: inhibitors of human TCR-CD3 interaction; TAMRA-labeled TCR probe fluorescence, biochemical; 0.37% of 360,000 active; AID 651800; inhibition, % at 9.4 µM; in the data active = inhibition above about 19%;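 note: recombinant mutant TCR 2C K166C tagged with TAMRA read by polarization; 0% = receptor in buffer alone and 100% = receptor with positive control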
SIAE inh conf: human SIAE inhibition, confirmation. shares compounds with SIAE inh. SIAE FP-Rh activity-based probe, fluorescence polarization. inhibition, % at 9.66 µM. 13% of 2,300 active. AID 1117263;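 active = mean inhibition of the replicates above the hit cutoff set in the primary screen, cut at about 17% in these data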;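 note: 0% = SIAE with DMSO and probe and 100% = probe without SIAE; inhibitors lower polarization as more probe stays unbound to SIAE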
* marks the source's active call; other numbers are inactive results.

For O=C(c1ccc(S(=O)(=O)NCC2CCCO2)cc1)N1CCc2ccccc21 (stereo not drawn) the results were pPAFAH inh 7, SIAE inh 22*, HTRA1 inh -2, ABHD4 inh -6, TCR CD3 inh -1 and SIAE inh conf 3.
`CN(C)c1ccc(NC(=O)c2cn(-c3ccccc3)nc2-c2cccs2)cc1` gave pPAFAH inh 17, SIAE inh 25*, HTRA1 inh 7, ABHD4 inh 10, TCR CD3 inh 2 and SIAE inh conf 19*.
`COc1cccc2[nH]c(C(=O)NC(C)c3ccccc3)cc12` (stereo not drawn) gave pPAFAH inh 0, SIAE inh 7, HTRA1 inh -6, ABHD4 inh -7 and TCR CD3 inh 2.
For CN1Cc2c(N3CCOCC3)nc3sc(C#N)c(N)c3c2CC1(C)C the results were pPAFAH inh -6, SIAE inh 20*, HTRA1 inh 6, ABHD4 inh 5, TCR CD3 inh 4 and SIAE inh conf 4.
Screening Cc1cc2oc(C(=O)N3CCN(CCc4ccccn4)CC3)c(C)c2cc1C returned pPAFAH inh 8, SIAE inh 24*, HTRA1 inh 1, ABHD4 inh -1, TCR CD3 inh -2 and SIAE inh conf 5.
For Nc1nonc1N/N=C/c1c(O)ccc2ccccc12 the results were pPAFAH inh 23, SIAE inh 18*, HTRA1 inh 17, ABHD4 inh 22, TCR CD3 inh 16 and SIAE inh conf -22.
O=C(NCCO)c1nc2ccccc2s1 was read as pPAFAH inh -4, SIAE inh -5, HTRA1 inh 0, ABHD4 inh -1 and TCR CD3 inh 5.
For C=CCNC(=O)CN(C(=O)c1ccncn1)c1cccc(Br)c1 the results were SIAE inh -5 and ABHD4 inh 3.
Oc1ccc(Nc2nc(-c3cccs3)cs2)cc1 was read as pPAFAH inh 0, SIAE inh 20*, HTRA1 inh 23, ABHD4 inh -1, TCR CD3 inh -3 and SIAE inh conf 6.
`CCn1c(CCl)nc2cc(S(=O)(=O)N3CCOCC3)ccc21` gave pPAFAH inh 0, SIAE inh 18*, ABHD4 inh 2, TCR CD3 inh 2 and SIAE inh conf 7.
Screening COc1ccc(C(=O)Oc2ccc3c(C)cc(=O)oc3c2C(C)=O)cc1 returned pPAFAH inh 0, SIAE inh 17*, HTRA1 inh -3, ABHD4 inh 0, TCR CD3 inh -2 and SIAE inh conf -1.
For CN(C)CCCN(C(=O)c1ccc(S(=O)(=O)N(C)Cc2ccccc2)cc1)c1nc2cc3c(cc2s1)OCO3 the results were pPAFAH inh 0, SIAE inh 22*, HTRA1 inh -21, ABHD4 inh 4, TCR CD3 inh 6 and SIAE inh conf 15.
For CC(C)C(C(=O)O)N1C(=O)/C(=C/c2cccn2C)SC1=S (stereo not drawn) the results were pPAFAH inh 7, SIAE inh -2, HTRA1 inh 3, ABHD4 inh -1 and TCR CD3 inh 6.
Cc1cccc(C(=O)NCC(=O)NCC(c2ccco2)N2CCCCC2)c1 (stereo not drawn) was read as pPAFAH inh 3, SIAE inh 18*, HTRA1 inh -8, ABHD4 inh 0, TCR CD3 inh -2 and SIAE inh conf 1.
Screening COC(=O)CCCNC(=O)CCc1nnc(-c2ccc(-c3ccccc3)cc2)o1 returned pPAFAH inh 13, SIAE inh 18*, HTRA1 inh 7, ABHD4 inh 1, TCR CD3 inh 3 and SIAE inh conf 0.
`C[C@H](CO)N1C[C@H](C)[C@@H](CN(C)S(=O)(=O)c2ccccc2)Oc2ccc(NC(=O)Nc3ccc4c(c3)OCO4)cc2C1=O` gave pPAFAH inh 16, SIAE inh 19*, HTRA1 inh 8, ABHD4 inh 5, TCR CD3 inh 8 and SIAE inh conf 2.
Screening CCN(CC)c1ccc(NC(=O)c2cc3c(OC)cccc3[nH]2)cc1 returned pPAFAH inh 14, SIAE inh 25*, HTRA1 inh 22, ABHD4 inh 10, TCR CD3 inh -2 and SIAE inh conf 12.
Screening COc1ccccc1NS(=O)(=O)c1ccc(N/N=C(\C)C(C)C)c([N+](=O)[O-])c1 returned pPAFAH inh 10, SIAE inh -6, HTRA1 inh 2, ABHD4 inh -12 and TCR CD3 inh 10.
`NC[C@H](Cc1ccccc1)NCCCCC1CCCCC1` gave pPAFAH inh 4, SIAE inh 6, HTRA1 inh 6, ABHD4 inh 19 and TCR CD3 inh 5.
Cc1ccccc1C(=O)Nc1nnc(-c2cccnc2)o1 was read as pPAFAH inh 5, SIAE inh 18*, HTRA1 inh 0, ABHD4 inh -2, TCR CD3 inh -4 and SIAE inh conf -5.
O=C(O)CCC(=O)N1CCc2cc(S(=O)(=O)NC3CCCC3)ccc21 was read as pPAFAH inh -1, SIAE inh -2, HTRA1 inh -2, ABHD4 inh -1 and TCR CD3 inh 3.
O=C1NC[C@H](CCCCN2C[C@H](Cc3ccccc3)N(CCc3ccc(O)cc3)C(=O)C2=O)N(CCC2CCCCC2)C1=O was read as SIAE inh 3, ABHD4 inh 14 and TCR CD3 inh 3.
Cc1ccc(-c2cc(C(=O)NN=Cc3ccc(-c4ccccc4)cc3)[nH]n2)cc1C was read as SIAE inh 8 and ABHD4 inh 3.
`Cc1ccc2c(c1)N(CCCC(=O)N(C)Cc1ccccc1Cl)C(=O)CO2` gave SIAE inh -1 and ABHD4 inh 0.
Screening CN1CCN(S(=O)(=O)c2ccc(N3CCN(c4ccc(O)cc4)CC3)c([N+](=O)[O-])c2)CC1 returned pPAFAH inh 4, SIAE inh 10, HTRA1 inh 3, ABHD4 inh 12 and TCR CD3 inh -1.
O=C(O)c1ccc(N/N=C/C=C/c2ccccc2[N+](=O)[O-])cc1 was read as pPAFAH inh 6, SIAE inh 2, HTRA1 inh 5, ABHD4 inh 10 and TCR CD3 inh -11.
For CC(C)=CCc1c(O)ccc2c1OC(c1ccc(O)c(O)c1)CC2=O (stereo not drawn) the results were pPAFAH inh 20, SIAE inh -12, HTRA1 inh 23, ABHD4 inh 13 and TCR CD3 inh -1.
CCOC(=O)C1CCCN(C(=O)c2ccc(C(=O)c3ccccc3)cc2)C1 (stereo not drawn) was read as pPAFAH inh 4, SIAE inh 1, HTRA1 inh 6, ABHD4 inh -1 and TCR CD3 inh -1.
For COC(=O)C1CN(Cc2cn(Cc3ccccc3)nn2)CCS(=O)(=O)N1Cc1ccccc1 (stereo not drawn) the results were SIAE inh 2 and ABHD4 inh 7.
CCOC(=O)N[C@H](C(=O)N1CCC[C@H]1C(=O)NCCc1ccccc1Cl)c1ccccc1 was read as SIAE inh 1, ABHD4 inh -15 and TCR CD3 inh -4.
